From the array DNA melting data of Ke et al. (doi:10.1101/2024.01.08.574731)

Tests used:
[1] = melting temperature; fluorescence melt of hairpins on a sequencing array, two-state fit, raised by 9.35 °C to match UV melts; conditions: sodium 0.088 M
Procedure, shortened: (§1)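 Folding enthalpy and melting temperature were estimated with bootstrapped two-state fits and combined across four replicates by inverse-variance weighting, with fitted temperatures raised by 9.35 °C to match UV melts. The data were Cy3 fluorescence of library hairpins, with annealed Cy3 and quencher oligos, on a sequenced MiSeq flow cell in 50 mM Na-HEPES pH 8.0, 25 mM NaCl, imaged in 2.5 °C steps up to 60 °C and normalised to pre-quench Cy3 and control constructs.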

[2] = folding enthalpy; higher = less favourable; fluorescence melt of hairpins on a sequencing array, two-state fit; conditions: sodium 0.088 M
Procedure, shortened: as §1

| Sequence | Tm [1] | folding enthalpy [2] |
| --- | --- | --- |
| GCAGCGCGAAAGCCCGGC ((.(.((....)).).)) | 39.3 °C | -17.6 kcal/mol |
| GCCACGCCGAAAGGCGGC (((..(((....)))))) | 48.3 °C | -7.28 kcal/mol |
| GCGGTGTCCGC ((((...)))) | 58.2 °C | -23 kcal/mol |
| GTGCGACGAAAGTCCCAC (((.(((....))).))) | 47.4 °C | -30.8 kcal/mol |
| GGATCGCGAAAGCGCTCC (((.(((....))).))) | 54.2 °C | -25.3 kcal/mol |
| GTAAAGCCGAAAGGCTAC (((..(((....)))))) | 35.5 °C | -8.48 kcal/mol |
| GGCAGGAAACTGCC (((((....))))) | 65.6 °C | -31.6 kcal/mol |
| GGTAGTGGAAACACTGTC (..((((....))))..) | 29.2 °C | -20.9 kcal/mol |
| GCCGAGCGAAAGCTTCGC ((..(((....)))..)) | 49.2 °C | -11.3 kcal/mol |
| GGTCTCGAAAGAGTCACC ((((((....)))..))) | 31.3 °C | -14.6 kcal/mol |
| GGACTTGGAAACAAGTTC (.(((((....))))).) | 47.5 °C | -29.8 kcal/mol |
| GTCGTATCGAAAGATGAC (((..(((....)))))) | 34.1 °C | -20 kcal/mol |
| GATCCTCGGCAGGATC ((((((....)))))) | 49.7 °C | -29.4 kcal/mol |
| GATCTCTGTAGAGATC ((((((....)))))) | 56.5 °C | -44.1 kcal/mol |
| GACAACGAAAGTTGTGTC ((((((....)))..))) | 50.6 °C | -14.7 kcal/mol |
| GATGCCGGAAACGGTATC (((.(((....))).))) | 53.9 °C | -42.9 kcal/mol |
| GATCTTACTCAAGATC ((((((....)))))) | 42.3 °C | -33.5 kcal/mol |
| GATCCGAAAGCGGATC ((((((....)))))) | 53.1 °C | -34 kcal/mol |
| CGGATACGGAAACGTCCG (((..(((....)))))) | 40.4 °C | -18.6 kcal/mol |
| GTTCAGGGAAACCTGAAC (((((((....))))))) | 60.4 °C | -43.2 kcal/mol |
| GCGGCCGAAAGGCGACGC ((((((....)))..))) | 65.9 °C | -17.2 kcal/mol |
| GAACTGGGAAACCAGTCC (.(((((....))))).) | 37.3 °C | -14.1 kcal/mol |
| GATAGGCGAAAGCCCATC (((.(((....))).))) | 37.7 °C | -13.8 kcal/mol |

| Sequence | Tm [1] | folding enthalpy [2] |
| --- | --- | --- |
| GTCGTTCGAAAGAAGGAC (((.(((....))).))) | 52.2 °C | -38.1 kcal/mol |
| GCTAGGAAACTAGC (((((....))))) | 50.8 °C | -25.6 kcal/mol |
| GCCTGCGAAAGCATGGC ((((((....))).))) | 65.8 °C | -30.8 kcal/mol |
| GATCTTAAAAAAGATC ((((((....)))))) | 33.7 °C | -20.3 kcal/mol |
| GACCAAGGAAACTTGGCC (.(((((....))))).) | 41.7 °C | -16.6 kcal/mol |
| GCCATCGAAAGATGTGGC ((((((....)))..))) | 46.6 °C | -23.4 kcal/mol |
| GAAAGCACGAAAGTGTTC (((..(((....)))))) | 24 °C | -9.28 kcal/mol |
| GATCAGGGAAACTTGATC (((((.(....).))))) | 38.2 °C | -30.7 kcal/mol |
| GTCATTGGAAACAGTGAC ((((.((....)).)))) | 43.9 °C | -33.7 kcal/mol |
| GTCGCCGAAAGGCCTGAC ((((((....)))..))) | 31.8 °C | -12.4 kcal/mol |
| GCGCGAACGAAAGTTCGC (((..(((....)))))) | 68.4 °C | -6.27 kcal/mol |
| GAAAAAGGAAACTTTTTC (((((((....))))))) | 46 °C | -39.7 kcal/mol |
| GATCGATGGATCGATC ((((((....)))))) | 54.5 °C | -36.5 kcal/mol |
| GATCTCTATGAGATC ((((((...)))))) | 54.6 °C | -31.3 kcal/mol |
| GATCTCCCTGAGATC ((((((...)))))) | 55.3 °C | -34.7 kcal/mol |
| GCTTCAGAAATGAAGC ((((((....)))))) | 55.7 °C | -33.7 kcal/mol |
| GCCTTACGAAAGTATGGC (((.(((....))).))) | 55.6 °C | -41 kcal/mol |
| GAGTCCGCGAAAGCGCTC (((..(((....)))))) | 24.8 °C | -7.6 kcal/mol |
| GGTTAGGGAAACCTAGTC (..((((....))))..) | 28.7 °C | -11.7 kcal/mol |
| GTAATACCGAAAGGTTAC (((..(((....)))))) | 31.5 °C | -14.6 kcal/mol |
| GTTGAGCGAAAGCTAAAC (((.(((....))).))) | 48 °C | -26.5 kcal/mol |
| GTCAATCGAAAGATCGAC (((.(((....))).))) | 41.2 °C | -29 kcal/mol |
| GCGGCAGGAAACCGCCGC (((((.(....).))))) | 69.3 °C | -30.6 kcal/mol |

| Sequence | Tm [1] | folding enthalpy [2] |
| --- | --- | --- |
| GGTGTCGAAAGACTAACC ((((((....)))..))) | 40.4 °C | -20.9 kcal/mol |
| GCGCTGCGAAAGCGGGGC ((.(.((....)).).)) | 67.8 °C | -28.8 kcal/mol |
| GCTAGTCGAAAGACCAGC (((.(((....))).))) | 47.3 °C | -26.6 kcal/mol |
| GTATTGGGAAACCAATAC (((((((....))))))) | 53.8 °C | -43.7 kcal/mol |
| GATCACCCCCGTGATC ((((((....)))))) | 55 °C | -36 kcal/mol |
| GTAGTGGGAAACCATTGC (.(.(((....))).).) | 24.3 °C | -10.3 kcal/mol |
| GGCATTGGAAACGATGTC (.(((.(....).))).) | 35.1 °C | -25.7 kcal/mol |
| CGACGCGGAAACGCTTCG (((.(((....))).))) | 50.5 °C | -33.6 kcal/mol |
| GTACACGAAAGTGTTTAC ((((((....)))..))) | 29 °C | -9.29 kcal/mol |
| GATCACGAAAGTGAATC ((((((....))).))) | 45.6 °C | -15.8 kcal/mol |
| GCTGTCGAAAGACATAGC ((((((....)))..))) | 45.1 °C | -16.4 kcal/mol |
| GAGCACGGAAACACGCTC ((((..(....)..)))) | 37 °C | -28.3 kcal/mol |
| GCCGTAGGAAACTATGGC (((.(((....))).))) | 51.3 °C | -34 kcal/mol |
| GGAGGTCCGAAAGGATCC (((..(((....)))))) | 38.3 °C | -12 kcal/mol |
| GTCCTTGGAAACAAGGGC (.(((((....))))).) | 52.3 °C | -36.7 kcal/mol |
| GTCCTAGGAAACTAGGAC (((((((....))))))) | 57.2 °C | -51 kcal/mol |
| GGTCCAGGAAACCGAACC (((.(.(....).).))) | 25.7 °C | -10 kcal/mol |
| CGCGGAACCGTCCGCG ((((((....)))))) | 68.4 °C | -31.9 kcal/mol |
| GAAACCGGAAACGGTCTC ((.((((....)))).)) | 35.5 °C | -14.2 kcal/mol |
| GTACTAGGAAACTAGTGC (.(((((....))))).) | 42.8 °C | -26.9 kcal/mol |
| GTGAGCCCGAAAGGGCAC (((..(((....)))))) | 52.5 °C | -11.2 kcal/mol |
| GTTTCACGAAAGTGAAC (((.(((....)))))) | 49.4 °C | -14.4 kcal/mol |
| GAACGAGGAAACTTGTTC ((((.((....)).)))) | 43.2 °C | -28.7 kcal/mol |

| Sequence | Tm [1] | folding enthalpy [2] |
| --- | --- | --- |
| GTTTGCGAAAGCAGTAAC ((((((....)))..))) | 30.6 °C | -12.9 kcal/mol |
| GGGGTCGAAAGACTGCCC ((((((....)))..))) | 41.5 °C | -16.2 kcal/mol |
| GGCAACCGAAAGGTAGCC (((.(((....))).))) | 62.4 °C | -33.6 kcal/mol |
| CAGCAGAAATGCTG (((((....))))) | 53 °C | -25.6 kcal/mol |
| TCGTTGAAAAACGA (((((....))))) | 44.7 °C | -20.3 kcal/mol |
| GGACATGCGAAAGCATCC (((..(((....)))))) | 28.6 °C | -10.8 kcal/mol |
| GTACCTGGAAACGGGTAC (((((.(....).))))) | 50.4 °C | -41.8 kcal/mol |
| GTTCTGCGAAAGCATAAC (((.(((....))).))) | 43.7 °C | -25 kcal/mol |
| GCAGGCACGAAAGTGTGC (((..(((....)))))) | 39.1 °C | -14.9 kcal/mol |
| GTAAGTGGAAACACTTAC (((((((....))))))) | 55.4 °C | -45.2 kcal/mol |
| GCCGTGCGAAAGCAAAGC ((..(((....)))..)) | 40.4 °C | -9.19 kcal/mol |
| GATCGGAAACCGATC ((((((...)))))) | 56 °C | -38 kcal/mol |
| GATCGGACGCCCGATC ((((((....)))))) | 57.3 °C | -38 kcal/mol |
| GACTTGGCGAAAGCCGTC (((..(((....)))))) | 48.4 °C | -7.4 kcal/mol |
| GATCGTAGTTACGATC ((((((....)))))) | 56.8 °C | -30.9 kcal/mol |
| CGCTCGGAAACGAGGCG ((((((....))).))) | 53.2 °C | -30.6 kcal/mol |
| GTCGCCGAAAGGCAGAC ((((((....))).))) | 61.7 °C | -17.7 kcal/mol |
| CGCCGCGGAAACGCCGCG (((.(((....))).))) | 63.6 °C | -14.9 kcal/mol |
| GACTCGGGAAACCGAGCC (.(((((....))))).) | 47.8 °C | -17 kcal/mol |
| GACGCCGGAAACAGCGCC (.(((.(....).))).) | 31.8 °C | -17.8 kcal/mol |
| GACGAGGGAAACCTTGTC (((.(((....))).))) | 48.1 °C | -31.4 kcal/mol |
| GATTGGGCGAAAGCCATC (((..(((....)))))) | 26.8 °C | -8.31 kcal/mol |
| GGTGTAGGAAACTACGTC (..((((....))))..) | 29.8 °C | -9.53 kcal/mol |
